According to ChEMBL document CHEMBL3526081 (Drug Metab Dispos, 2011):

Assays:
[1] = Drug metabolism in Colony-bred Chinese Bama minipig liver microsomes assessed as 5beta-hydroxylcinobufaginn formation at 100 uM at 37 degC after 30 mins by UFLC-ESI-MS analysis; type: ADME, Sus scrofa; details: pig, 0.5 h, read-out: Km(app)
In short: (§1)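 Liver microsomes (0.3 mg protein/ml) incubated with 100 µM substrate at 37°C for 30 min, in 100 mM potassium phosphate pH 7.4 with NADPH-generating system (1 mM NADP+, 10 mM glucose 6-phosphate, 1 unit/ml G6PDH, 4 mM MgCl2). Acetonitrile ≤1% final. Stopped with ice-cold acetonitrile and centrifuged. Metabolites identified by UFLC-ESI-MS and quantified by UFLC-DAD at 294 nm against authentic standard curves.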

[2] = system: Liver microsome; assay: Drug metabolism in human liver microsomes assessed as 1alpha-hydroxylcinobufagin formation at 100 uM at 37 degC after 30 mins […] in presence of 50 uM triethylenethiophosphoramide CYP2B6 inhibitor; type: ADME; details: 0.5 h
[3] = system: Liver microsome; assay: Drug metabolism in human liver microsomes assessed as 1alpha-hydroxylcinobufagin formation at 100 uM […] by UFLC-ESI-MS analysis; type: ADME; details: 0.5 h, read-out: Km(app)
[4] = Drug metabolism in cynomolgus monkey liver microsomes assessed as 5beta-hydroxylcinobufaginn formation at 100 uM […] by UFLC-ESI-MS analysis; type: ADME, Macaca fascicularis; details: 0.5 h, read-out: Km(app)
[5] = system: Liver microsome; assay: Ratio of Vmax/Km in beagle dog liver microsomes assessed as 1alpha-hydroxylcinobufagin formation at 100 uM […] by UFLC-ESI-MS analysis; type: ADME, Canis lupus familiaris; details: 0.5 h
[6] = system: Liver microsome; assay: Drug metabolism in human liver microsomes assessed as 5beta-hydroxylcinobufagin formation at 100 uM at 37 degC after 30 mins […] in presence of 50 uM triethylenethiophosphoramide CYP2B6 inhibitor; type: ADME; details: 0.5 h
[7] = Drug metabolism in Swiss-Hauschka (ICR) mouse liver microsomes assessed as 1alpha-hydroxylcinobufagin formation at 100 uM at 37 degC after 30 mins by UFLC-ESI-MS analysis; type: ADME; details: 0.5 h, read-out: Km(app); in short: as §1
[8] = system: Liver microsome; assay: Drug metabolism in human liver microsomes assessed as 1alpha-hydroxylcinobufagin formation at 100 uM at 37 degC after 30 mins by UFLC-ESI-MS analysis in presence of NADPH-generating system; type: ADME; details: 0.5 h
In short: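 CB (100 µM; acetonitrile ≤1% final) was incubated with pooled HLM (0.3 mg/ml) plus NADPH-generating system (1 mM NADP+, 10 mM glucose 6-phosphate, 1 unit/ml G6PDH, 4 mM MgCl2) in pH 7.4 phosphate buffer at 37°C for 30 min. Products were identified by UFLC-ESI-MS and quantified by UFLC-DAD at 294 nm.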

[9] = Drug metabolism in Colony-bred Chinese Bama minipig liver microsomes assessed as 1alpha-hydroxylcinobufagin formation per mg of protein at 100 uM at 37 degC after 30 mins by UFLC-ESI-MS analysis; type: ADME, Sus scrofa; details: pig, 0.5 h; in short: as §1
[10] = system: Liver microsome; assay: Drug metabolism in human liver microsomes assessed as 1alpha-hydroxylcinobufagin formation at 100 uM at 37 degC after 30 mins […] in presence of 1 uM ketoconazole CYP3A4 inhibitor; type: ADME; details: 0.5 h
[11] = Drug metabolism in Swiss-Hauschka (ICR) mouse liver microsomes assessed as 5beta-hydroxylcinobufaginn formation per mg of protein at 100 uM at 37 degC after 30 mins by UFLC-ESI-MS analysis; type: ADME; details: 0.5 h; in short: as §1
[12] = Drug metabolism in cynomolgus monkey liver microsomes assessed as 5beta-hydroxylcinobufaginn formation per mg of protein at 100 uM […] by UFLC-ESI-MS analysis; type: ADME, Macaca fascicularis; details: 0.5 h
[13] = system: Liver microsome; assay: Drug metabolism in human liver microsomes assessed as 1alpha-hydroxylcinobufagin formation per mg of protein at 100 uM at 37 degC […] by UFLC-ESI-MS analysis; type: ADME; details: 0.5 h
[14] = Drug metabolism in Colony-bred Chinese Bama minipig liver microsomes assessed as 5beta-hydroxylcinobufaginn formation per mg of protein at 100 uM at 37 degC after 30 mins by UFLC-ESI-MS analysis; type: ADME, Sus scrofa; details: pig, 0.5 h; in short: as §1
[15] = Ratio of Vmax/Km in Colony-bred Chinese Bama minipig liver microsomes assessed as 1alpha-hydroxylcinobufagin formation at 100 uM […] by UFLC-ESI-MS analysis; type: ADME, Sus scrofa; details: pig, 0.5 h
[16] = system: Liver microsome; assay: Drug metabolism in human liver microsomes assessed as 1alpha-hydroxylcinobufagin formation at 100 uM at 37 degC after 30 mins […] in presence of 10 uM sulfaphenazole CYP2C9 inhibitor; type: ADME; details: 0.5 h
[17] = system: Liver microsome; assay: Drug metabolism in beagle dog liver microsomes assessed as 1alpha-hydroxylcinobufagin formation at 100 uM at 37 degC after 30 mins by UFLC-ESI-MS analysis in presence of 10 uM sulfaphenazole CYP2C9 inhibitor; type: ADME, Canis lupus familiaris; details: 0.5 h
In short: (§2)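 Chemical inhibition: selective P450 inhibitors (furafylline, sulfaphenazole, ketoconazole) added to liver microsome incubations in 100 mM potassium phosphate pH 7.4 with NADPH-generating system at 37°C. Hydroxylated metabolite formation quantified by UFLC at 294 nm against standards. Mean ± S.D. of three experiments in duplicate.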

[18] = Drug metabolism in cynomolgus monkey liver microsomes assessed as 1alpha-hydroxylcinobufagin formation at 100 uM at 37 degC after 30 mins by UFLC-ESI-MS analysis in presence of 10 uM furafylline CYP1A2 inhibitor; type: ADME, Macaca fascicularis; details: 0.5 h; in short: as §2
[19] = Drug metabolism in cynomolgus monkey liver microsomes assessed as 5beta-hydroxylcinobufagin formation at 100 uM at 37 degC after 30 mins by UFLC-ESI-MS analysis in presence of NADPH-generating system; type: ADME, Macaca fascicularis; details: 0.5 h; in short: as §1
[20] = system: Liver microsome; assay: Drug metabolism in human liver microsomes assessed as 5beta-hydroxylcinobufagin formation at 100 uM at 37 degC after 30 mins by […] in presence of 1 uM ketoconazole CYP3A4 inhibitor; type: ADME; details: 0.5 h
[21] = system: Liver microsome; assay: Drug metabolism in beagle dog liver microsomes assessed as 5beta-hydroxylcinobufaginn formation at 100 uM at 37 degC after 30 mins by UFLC-ESI-MS analysis; type: ADME, Canis lupus familiaris; details: 0.5 h, read-out: Km(app); in short: as §1
[22] = system: Liver microsome; assay: Drug metabolism in human liver microsomes assessed as 1alpha-hydroxylcinobufagin formation at 100 uM at 37 degC after 30 mins […] in presence of 2 uM montelukast CYP2C8 inhibitor; type: ADME; details: 0.5 h
[23] = system: Liver microsome; assay: Drug metabolism in human liver microsomes assessed as 5beta-hydroxylcinobufaginn formation per mg of protein at 100 uM […] by UFLC-ESI-MS analysis; type: ADME; details: 0.5 h
[24] = Drug metabolism in Colony-bred Chinese Bama minipig liver microsomes assessed as 1alpha-hydroxylcinobufagin formation at 100 uM at 37 degC after 30 mins by UFLC-ESI-MS analysis in presence of NADPH-generating system; type: ADME, Sus scrofa; details: pig, 0.5 h; in short: as §1
[25] = system: Liver; assay: Ratio of Vmax/Km in Swiss-Hauschka (ICR) mouse liver microsomes assessed as 1alpha-hydroxylcinobufagin formation at 100 uM […] by UFLC-ESI-MS analysis; type: ADME; details: 0.5 h
[26] = Drug metabolism in cynomolgus monkey liver microsomes assessed as 1alpha-hydroxylcinobufagin formation per mg of protein at 100 uM at 37 degC after 30 mins by UFLC-ESI-MS analysis; type: ADME, Macaca fascicularis; details: 0.5 h; in short: as §1
[27] = system: Liver microsome; assay: Drug metabolism in human liver microsomes assessed as 5beta-hydroxylcinobufagin formation at 100 uM at 37 degC after 30 mins […] in presence of 2.5 uM 8-methoxypsoralen CYP2A6 inhibitor; type: ADME; details: 0.5 h

## CC(=O)O[C@H]1[C@H]2O[C@]23[C@@H]2CC[C@@H]4C[C@@H](O)CC[C@]4(C)[C@H]2CC[C@]3(C)[C@H]1c1ccc(=O)oc1 [CINOBUFAGIN]
[1]
  Km: 11.9 µM
[2]
  Drug metabolism: metabolite_detected
[3]
  Km: 12.5 µM
[4]
  Km: 8.5 µM
[5]
  Vmax/Km: 387.9 µL/min/mg
[6]
  Drug metabolism: metabolite_detected
[7]
  Km: 14.1 µM
[8]
  Drug metabolism: metabolite_detected
[9]
  Vmax: 0.25 nmol/min/mg
[10]
  Drug metabolism: metabolite_not_detected
[11]
  Vmax: 6.51 nmol/min/mg
[12]
  Vmax: 1.84 nmol/min/mg
[13]
  Vmax: 0.59 nmol/min/mg
[14]
  Vmax: 0.65 nmol/min/mg
[15]
  Vmax/Km: 14.5 µL/min/mg
[16]
  Drug metabolism: metabolite_detected
[17]
  Drug metabolism: metabolite_detected
[18]
  Drug metabolism: metabolite_detected
[19]
  Drug metabolism: metabolite_detected
[20]
  Drug metabolism: metabolite_not_detected
[21]
  Km: 3.4 µM
[22]
  Drug metabolism: metabolite_detected
[23]
  Vmax: 1.17 nmol/min/mg
[24]
  Drug metabolism: metabolite_detected
[25]
  Vmax/Km: 595 µL/min/mg
[26]
  Vmax: 2.12 nmol/min/mg
[27]
  Drug metabolism: metabolite_detected
